Experimental data: the EternaBench riboswitch data

Test system: MS2 coat protein
Assay: apparent Kd, MS2 coat protein; higher = weaker binding; RNA-MaP array; FMN 200 µM where present
Summary of the method: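 Designs were transcribed by stalled E. coli RNA polymerase on Illumina sequencing-chip clusters. They were titrated with SNAP-549-labelled MS2 coat protein from 0.7 or 1.5 nM, doubling to 3 µM, in 100 mM Tris-HCl pH 7.5, 80 mM KCl, 4 mM MgCl2, BSA, DTT, yeast tRNA and Tween-20, without and then with constant ligand. The apparent Kd is the median of filtered per-cluster fits after normalisation of green signal to red-channel RNA signal and control-cluster median Fmax.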

[1] = designed as: OFF switch for flavin mononucleotide, no ligand
[2] = ligand present: flavin mononucleotide, designed as: OFF switch for flavin mononucleotide
[3] = designed as: ON switch for flavin mononucleotide, no ligand
[4] = ligand present: flavin mononucleotide, designed as: ON switch for flavin mononucleotide

| Sequence | apparent Kd [1] [nM] | apparent Kd [2] [nM] | apparent Kd [3] [nM] | apparent Kd [4] [nM] |
| --- | --- | --- | --- | --- |
| UAGAAGUCAGGAUAUGCAUGGCGGGACUUGCGUCGUGGCGUGCAGAAGGGACAUGAGGAUCACCCAUGUGGAGG | 152 | 219 |  |  |
| UAGAAGUCAGGAUAUGCUGCUCGUCACUUGCGUGAUGAGUAGCAGAAGGGACAUGAGGAUCACCCAUGUAAAGU | 52.5 | 91 |  |  |
| UAGACACUUACAGGAUAUAGGGCAGAGGGUGCCCUAGAAGGGUGAACAUGAGGAUCACCCAUGUAUGUGUCUGAUUAGAAGGCA |  |  | 36.2 | 69.4 |
| UAGAUGGGAGGAUAUGCAUAGAUACAGAUUCAUGUAGUGCUACAUGAGGAUCACCCAUGUAGAAGGCCCGUCUU | 21.2 | 225 |  |  |
| UAGCUCUCGGCAGGAUAUCCUGCAUAAUGUCGAGUCCGCGCCCGGACAUGAGGAUCACCCAUGUAGGAGAAGGGCCCACGGGCG | 28 | 32.3 |  |  |
| UAGGACUUCGUAGGAUAUGUAUUUGAUUUCUACAUGAGGAUCACCCAUGUUUGCAUUUUUUUUUGACAGAAGGACGUGGUCGAA |  |  | 30.3 | 17.3 |
| UAGGAGUCAGGAUAUGCGAGAGAUGGAAGUAAGGGAUGAGAGCAGAAGGGACAUGAGGAUCACCCAUGUAAGGA | 39.7 | 37.8 |  |  |
| UAGGUUCGAGGAUAUACAUAGAUACAGAUACAUGUAGACGUACAUGAGGAUCACCCAUGUAGAAGGCGAAUAUA | 80.9 | 186 |  |  |
| UAGUAUAAGGGCAUUAAACAUGAGGAUCACCCAUGUACAAUAGAGGAUAUGCAUUUCGGUUUAGAGUAGAAGGUUAGAGAAUAU | 31.3 | 38.1 |  |  |
| UAGUAUAAGGGCAUUAAACAUGAGGAUCACCCAUGUACGUUAGAGGAUAUGCAUUACAGUUGAGAGUAGAAGGUUAGAGAAGGG | 44.4 | 45.3 |  |  |
| UAGUAUAAGGGCAUUACACAUGAGGAUCACCCAUGUACGUUAGAGGAUAUGCAUUACAGUUGAAAGUAGAAGGUUAGAGAAGGG | 40.5 | 46.5 |  |  |
| UAGUAUCUGCAGGAUAUCAGUGGAAAACACGUAUGAGAAGGGCAGACAUGAGGAUCACCCAUGUAUAGGGUCCG | 81.4 | 206 |  |  |
| UAGUGAUUGCAAGGAUAUGCUUAUGUUUAAUUUUAUUUAUUAUCUAACAUGAGGAUCACCCAUGUGCAGAAGGUGCUUGAUUUG |  |  | 63.4 | 53.4 |
| UAGUGGCAAGGAUAUACAGUGGAGAGGAUUGCAAGAGGUGGACAUGAGGAUCACCCAUGUAGAAGGUGCAGAGA | 298 | 182 |  |  |
| UAUAAACAUGAGGAUCACCCAUGUGAGGAUAUCUAAACCAGAGCGGAUCUCUGGCCCAAGAGAAGGUGCAUGGU | 34.6 | 146 |  |  |
| UAUAAAUACAUUAACAUGAGGAUCACCCAUGUCAAAAGACAUGAGGAUAUGCAUCCUAAUUGGAUGCAGAAGGCAUGUAUAAUU |  |  | 174 | 16.9 |
| UAUAAGUCUCAUGUAACAUGAGGAUCACCCAUGUCAUAUUGUAGAAGGAUGAUAAUAUGUAUAUCAUAGGAUAUACUAUAUGUU | 20.9 | 19.6 |  |  |
| UAUAUAUAGUAAGGAUAUGUAAUAAUUUUAUAAACAGAAGGUACUGACAUGAGGAUCACCCAUGUUUUAGUGUGGGCAUGUAGA | 83.9 | 151 |  |  |
| UAUAUAUAGUAAGGAUAUGUAUUAAUUCUAUAAACAGAAGGUACUGACAUGAGGAUCACCCAUGUUUUAGUGUGGGCAUGUAGA | 49.3 | 56 |  |  |
| UAUAUAUAGUAAGGAUAUGUAUUUAUUCUAUAAACAGAAGGUACUGACAUGAGGAUCACCCAUGUUUUAGUGUGGGCAUGUAGA | 39.9 | 38.8 |  |  |
| UAUAUUAUUAUAGGAUAUGGAUAUGAUGCAUAUCCAGAAGGGUGAUUAUAAUAUUUUCUGUACAUGAGGAUCACCCAUGUUUAG |  |  | 134 | 32.5 |

| Sequence | apparent Kd [1] [nM] | apparent Kd [2] [nM] | apparent Kd [3] [nM] | apparent Kd [4] [nM] |
| --- | --- | --- | --- | --- |
| UAUAUUUUUAUAGGAUAUGGAUAUGAUGCAUAUCCAGAAGGGUGAAUAUAAUAUUUUCUGUACAUGAGGAUCACCCAUGUUUAU |  |  | 235 | 72.2 |
| UAUGGUUAAGUCAGGAUAUGCUCAUAGAGGUCUGUGCAGAAGGGACAUGAGGAUCACCCAUGUAUGGUAGUGUU | 194 | 240 |  |  |
| UAUGUAUUCGUAGGAUAUCCGUUGAAACCGUGUGGAGAAGGACGAACAUGAGGAUCACCCAUGUAUCAUGGUGUAGACAAUUUU | 75.3 | 288 |  |  |
| UAUGUGUCAGGAUAUUAGUAGUAAAUAAAUAAAAUUAUUACUGAGAAGGGACAUGAGGAUCACCCAUGUGCCUC | 32.8 | 354 |  |  |
| UAUUACAGAUAAGGAUAUCGACAUGAGGAUCACCCAUGUAUUUGGGAAUGUUUACUGAAUUCUUACGAGAAGGUAUACGUACUU | 154 | 118 |  |  |
| UAUUAGUAAGGAUAUCCUUGCAUGGACGAAAGUCCAUGCAAGGAGAAGGUACAUGAGGAUCACCCAUGUUCAUU | 17.2 | 17.9 |  |  |
| UAUUAGUAAGGAUAUGAGACGUAGGACGCAAGUCCUACGUCUCAGAAGGUACAUGAGGAUCACCCAUGUUUAUU | 18.1 | 24.4 |  |  |
| UAUUAGUGAGGAUAUGGUAAAGAUAAGAUGAUGAAAGAACUCCAGAAGGCACAUGAGGAUCACCCAUGUAGUAG | 21.8 | 24.6 |  |  |
| UAUUAUAGCAGUGUAUUAAGAUCACAUGAGGAUCACCCAUGUAGAAGGUAUAAGCAAUAUGCUAAUAAGGAUAUACAACACUGC | 8.13 | 27.5 |  |  |
| UAUUUACAUGAGGAUCACCCAUGUCAGGAUAUGUUUCUAUCGUCGAAAGAUGAUAUUUGCAGAAGGGACAAUAU | 36.1 | 72.5 |  |  |
| UAUUUACAUGAGGAUCACCCAUGUUAGGAUAUGUUUCUAUCGUCGAAAGAUGAUAUUUGCAGAAGGGACAUUAU | 20.5 | 23.3 |  |  |
| UAUUUGUGAGGAUAUGAGUCGUAGAACAAUAGUACUACGUCUCAGAAGGUACAUGAGGAUCACCCAUGUUCCUC | 19 | 28 |  |  |
| UCAAAGCUAGGAUAUACAUGAGGAUCACCCAUGUUAUCACCCAUCGGGUCUUGCUUUUGUAGAAGGAGCAAUAA | 28.2 | 59.8 |  |  |
| UCACGGUAUGUAGGAUAUGCAUAGCAUUGCUAUGCAGAAGGACAUGAGGAUCACCCAUGUAUGUAUUCCAUACUAAUCCCGUGU | 6.15 | 6.09 |  |  |
| UCAGGCUUCGAGAAGGACAUGAGGAUCACCCAUGUUAGUUUGAAGCAGCCGUGAGGCUGCAUCAUGUAGGAUAUCGGAGUCUGC | 6.47 | 11.7 |  |  |
| UCAUAAAUUCGAGGAUAUCGGUGAUAAAGAAGACGAGAAGGCGAUUAGAGAGAGAUGGUUAUAGACAUGAGGAUCACCCAUGUU |  |  | 33.9 | 24.1 |
| UCAUACAUGACAUGACAUGAGGAUCACCCAUGUCCAUGUUACAAGGAUAUGUACAUGAAACAUGUACAGAAGGUGUAUUGGACU | 15.4 | 29.4 |  |  |
| UCAUGCAUAGCGAUAUGAUCGAGAGAUCAUGUCGCUAAAUUUAGAAGGACAUGAGGAUCACCCAUGUAGGAUAUGGGAGCAUGC |  |  | 419 | 59.3 |
| UCAUGGUAGCAGGAUAUGCUUGUAAUUUUUUUUGCAGAAGGGCUUACAUGAGGAUCACCCAUGUGUUAGGUCUA | 32.8 | 46.7 |  |  |
| UCAUGUUAGCAGGAUAUGCUAUUUAUUUUUUAUGCAGAAGGGCUUACAUGAGGAUCACCCAUGUGUUAGGUUUU | 41.8 | 21.1 |  |  |
| UCAUUUACCACAGGAUAUAUUCAUAUACAGUUGUUUGGCUCUUACAUAUUAAUAGAAGGGUGCAACAUGAGGAUCACCCAUGUA |  |  | 274 | 191 |
